# In the RNAGym collection of RNA variant scans (doi:10.1126/science.aae0568):
# Variants at the floor of the assay were thinned out.
# B1: tRNA (parent)
# chain: GUUCCGUUGGCGUAAUGGUAACGCGUCUCCCUCCUAAGGAGAAGACUGCGGGUUCGAGUCCCGUACGGAACG
# Variants of: B1
# Assay: yeast fitness relative to wild type (ratio to wild type); higher = fitter; tRNA-Arg(CCU), competitive growth, 37 C, YPD
# Method in brief: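 A pool of Saccharomyces cerevisiae strains, each with a tRNA-Arg(CCU) gene variant at the native genomic locus, was competed in YPD at 37°C for 24 hours across six parallel replicates. The variants had been chemically synthesised at a 3% per-site mutation rate over 69 sites, and gene amplicons before and after competition were read by 100-nucleotide paired-end sequencing. Darwinian fitness relative to wild type rested on changes in genotype frequencies. Genotypes required ≥ 100 starting reads, and estimates < 0.5 were set to 0.5.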
row,Variant,yeast fitness
1,GUUCCGUUGGCGCAAUGGUAAACCGUCUCCCUCUUGAGGUGAAGACUGCGGGUUCGAGUCCCGUACGGAACG,≤ 0.5
2,GUUCCGUUGGCGCAAUGGUAACGCGUCUCCCUCCUAAGGAGAUGACUGCGGGUUCGAGUCCCGUACGGAGCG,0.966
3,GUUCCGUUGGCGCAAUGGUAACGCGUCUCCCUCCUAAGGAGAGGACUGCCGGUUCGAGUCCCGUACAGAACG,≤ 0.5
4,GUUCCGUUGGCGCACUGGUGAUGCAUGUCACUCCUAAGGAGAAGACUGCGGGUUCGCGUCCCGUACGGAACG,0.542
5,GUUCCGUUGGCGCAAUGGUAACGCGUUUCCCUCCUAAGGAGAAGACUGCGGGUUCGAGUCCCGUACGGAACG,0.878
6,GUUCCGUUGGCGCAUAGGAAACGCGUCUCCCUCUUAAGGAGAAGACUGCGGGUUCGCGUCCCGUACGGAACG,≤ 0.5
7,GUUCCGUUGGCGCAAUGGUAACGCGUCUCCCUCCUAAGGAGUAGACUGCGGGUCCGAGUCCCGUCCGGAACG,≤ 0.5
8,GUUCCGUUGGCGCAAUGGUAACGCGUCUCCCUCCUAAGGAGAUGAGUGCGGGUUCGAGUCCCGUACGGAACG,≤ 0.5
9,GUUCCGUUGGCGCGAUGGUAACGCGUCUCCCUCCUAAGGAGCAGACUGCGGGUUCGAGUCGUGUACGGAACG,≤ 0.5
10,GUUCCGUUGGCGCAAUGGUAAUGCGUCUCCCUCCUAAGGAGAAGCCUCCGGGUUCGAGUCCCGUACGGAACG,≤ 0.5
11,GUUCCGUUGGCGCUAUGGUAACGCGUCUCCCUCCUAAGGAGAAGACUGCGGGUUCGAGUCACGUACGGAACG,≤ 0.5
12,GUUCCGUUGGCGCAAUGGUAACGCGUCUACCUCCUAAGGAGAAGACUGCGGGUUCGAGUCCCGUACGGCACG,0.576
13,GUUCCGUUGGCGCAAUGGUCACGCGUCUCCCUCCUAAGGAGAAGACUGCGGGUUCGAGUCCCGUACGGAACG,0.903
14,GUUCCGUUGGCGCAAUGGUAAGGCGUCUCCCUCCUUAGGAGAAGACUGCGGGUUCGAGUCCUGUAUGGCACG,≤ 0.5
15,GUUCCGUUGGCGCAGUGGUAACGCGUCUACCUCCUAAGGAGAAGACUGCGGGUUCGAGUCCCGUACGGAACG,0.508
16,GUUCCGUUGGCGCAAUGGUAGCGCGUCUCCCUCCUAAGCAGAAGACUGCAGGUUCGAGGCAUGUACGGAACG,0.502
17,GUUCCGUUGGCGCAAUGGUAACGCGUCUCCCUCCUAAGGAGAAGACUGCGGGUUCGGGUCCCGUACGGAACG,0.919
18,GUUCCGUUGGCGCAAUGGUAACGCGUCUCCCUCCUAAGGAGAAGACUGCGGGUUCGAGUCCCGUACGGAACG,1.01
19,GUUCCGUUGGCGCAAUGGUACCGCGUCUCCUUCCUAAGGAGAAGACUGCGGGUUCGAGUCCCGUACGGAACG,≤ 0.5

row,Variant,yeast fitness
1,GUUCCGUUGGCGCACUGGUAACGCGUCUCCCUCCUAAGGAGAAGACUACGGGUUCGAGUCCCGUACGGAACG,≤ 0.5
2,GUUCCGUUGGCGCAAUGGUAACGCGUCUCCCUCCUAAGGAGAGGACUGCGGGAUCGAGUCCCGUACGGAACG,≤ 0.5
3,GUUCCGUUGGCGCAAUGGUAGCGCGUCUCCGUCCUAAGGAGAAGGCUGCGGGUUCGAGUCCCGUACGGAACG,0.619
4,GUUCCGUUGGCGCGAUGGUAACGAGUCUCCCGCCUACGGAGAAGACUGCGGGUUCGAGUCCCGAACGGAACG,0.646
5,GUUCCGUUGGCGCAAUGGUAACGCGUGUCCCUCCUAAGGAGAAGACUGCGGGUUCGAGUCCCCUACGGAACG,0.548
6,GUUCCGUUGGCGCAAUGGUAACGCGUCUCCCUCCUAAGGCGAAGACUGCGGGUUCGAGUCCCGUACGGAACG,0.882
7,GUUCCGUUGGCGCAAUGGUAACGCGUCUCCCUCCUAUGGAGAAGACUGGGGGUUCGAGUCCCGUACGGAACG,≤ 0.5
8,GUUCCGUUGGCGCAAUGGUAACGCGUCUCCCUCCUAAGGAGAAGACUGCGGGUUCGAGUCCCGUGCGGACCG,0.744
9,GUUCCGUUGGCGCAAUGGUAACGCGUAUCCCUCCUAAGGAGAAGACUGCGGGUUCGAGUCACGUACGGAACG,≤ 0.5
10,GUUCCGUUGGCGAAAUGGUAACGCGUCUCCCUCCUAAGGAGAAGACUGCGGGUUCGAGACCCGUACGGAACG,0.827
11,GUUCCGUUGGCGCAAUGGUAACGCGUCUCCCUCCUGAGGAGAAGAAUGAGGGUUCGAGUCCCGUACGGAACG,≤ 0.5
12,GUUCCGUUGGCGCAAUGGUAACGUGUCUCCCUCCUAAGGAAAAGACUGCGGGUUCGAGUCCAGUACGGAACG,≤ 0.5
13,GUUCCGUUGGCGCAAUGGUAAUGCGUCUCCCUCCUAAGGAGAAGUCUGCGGGUUCGAGUCCCGUACGGAACG,0.713
14,GUUCCGUUGGCGCAAUGGUAAUGCGUCUCUCUCCUAAGGAGAAGACUGCGGGUUCGAGUCCCGUACGGAACG,≤ 0.5
15,GUUCCGUUGGCGCAAUGGUAACGUGUCUCCCUCGUAAGGAGAAGACUGCGGGUUCGAGUCCCGUACGGAACG,0.556
16,GUUCCGUUGGCGCAAUGGUAACGUGUCUCCCUCUUAAGGAGAAGACUGCGGGUUCGAGUCCCGUACGGAACG,≤ 0.5
17,GUUCCGUUGGCGCACUGGUAACGCGUCUCCCUCCUAAGGAGAAGAGUGCGGGUUCGAGUCCCGUACGGCACG,≤ 0.5
18,GUUCCGUUGGCGCAAUGGUACCGCGUUUCCCUCCUAAGGAGAAGACUGCGGGUUCGAGUCCCAUGCGGAACG,≤ 0.5
19,GUUCCGUUGGCGCAAUGGUAACGCGUCUCCCUCCUAAGGAGAAGACUGCGGGUUCGAGUCCCGUACGGACCG,1.09
